# Experiments:
# Danio rerio [1] = organism: Danio rerio; assay: Induction of neurological impairment in Zebrafish AB embryos assessed as alteration in locomotor activity by measuring swimming activity at 3 to 20 uM measured at 5 days post fertilization; type: organism-based; conditions: in vivo, 120 h
# How it was run: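 Larvae were exposed from 2 hpf in fish water with 1% DMSO. At 5 dpf each larva was placed singly in a well of water or treatment solution. After 1 min acclimation, it was video-tracked for 5 min at 15 positions/s, and distance travelled was scored.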
# [2] = system: Mycobacterium tuberculosis; assay: Antitubercular activity against Mycobacterium tuberculosis H37Rv ATCC 27294 after 7 days by resazurin dye based assay; type: functional; conditions: H37Rv ATCC 27294, 168 h
# How it was run: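 Resazurin microtiter MIC in 7H9 with 10% ADC. Two-fold dilutions from 1 mg/mL DMSO stocks span 25.0–0.05, 10.0–0.02 or 0.02–0.0004 µg/mL, with 2.5% DMSO final. Inoculum is bead-declumped culture grown in 7H9/10% OADC/0.05% Tween 80, diluted to OD600 0.006. Plates run 7 days at 37 °C, then 0.01% resazurin for 48 h. MIC is the lowest concentration preventing the blue-to-pink change. Three independent tests.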
# [3] = Cytotoxicity against human HepG2 cells assessed as cell viability at 10 ug/ml after 72 hrs by MTT assay (reference value: 100%); type: cell-based; conditions: read-out: Activity
# How it was run: (§1)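 Cells were grown in DMEM with 10% heat-inactivated FBS and penicillin-streptomycin, seeded at 2×10^3/well (HepG2, HaCat) or 1×10^3/well (Vero), then left 24 h. Compound was applied at 10 µg/mL final (2% DMSO) for 72 h at 37 °C, 5% CO2. MTT 1 mg/mL was added for 3 h, formazan dissolved in DMSO, and A595 read. Viability is expressed relative to 2% DMSO wells; mean ± SEM, triplicates, three independent experiments.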
# [4] = Cytotoxicity against human HaCaT cells assessed as cell viability at 10 ug/ml after 72 hrs by neutral red uptake assay (reference value: 100%); type: cell-based; conditions: read-out: Activity
# How it was run: (§2)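 Seeding was 2×10^3/well for HepG2 and HaCat and 1×10^3/well for Vero. After 24 h, cells received 10 µg/mL final (2% DMSO) for 72 h at 37 °C, 5% CO2. They were washed with PBS, given neutral red 25 µg/mL in serum-free medium for 3 h, washed, and extracted 30 min with acetic acid/EtOH/water 1:50:49. A540 was read. Viability is relative to 2% DMSO controls; mean ± SEM, three experiments in triplicate.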
# [5] = Cytotoxicity against African green monkey Vero assessed as cell viability at 10 ug/ml after 72 hrs by MTT assay (reference value: 100%); type: cell-based; conditions: chlorocebus sabaeus, Vero cells; read-out: Activity; how it was run: as §1
# [6] = Cytotoxicity against African green monkey Vero assessed as cell viability at 10 ug/ml after 72 hrs by neutral red uptake assay (reference value: 100%); type: cell-based; conditions: chlorocebus sabaeus, Vero cells; read-out: Activity; how it was run: as §2
# [7] = Selectivity index, ratio of cytotoxic concentration for human HepG2 cells by neutral red uptake assay to MIC for Mycobacterium tuberculosis H37Rv ATCC 27294; type: toxicity; conditions: read-out: Selectivity Index
# [8] = Selectivity index, ratio of cytotoxic concentration for human HaCaT cells by MTT assay to MIC for Mycobacterium tuberculosis H37Rv ATCC 27294; type: toxicity; conditions: read-out: Selectivity Index
# [9] = Selectivity index, ratio of cytotoxic concentration for African green monkey Vero cells by MTT assay to MIC for Mycobacterium tuberculosis H37Rv ATCC 27294; type: toxicity; conditions: read-out: Selectivity Index
# [10] = Selectivity index, ratio of cytotoxic concentration for African green monkey Vero cells by neutral red uptake assay to MIC for Mycobacterium tuberculosis H37Rv ATCC 27294; type: toxicity; conditions: read-out: Selectivity Index
# [11] = Stability of the compound in PBS containing 10% DMSO at 25 degC measured after 3 hrs by HPLC analysis; type: physicochemical; conditions: buffer
# [12] = Stability of the compound in PBS containing 10% DMSO at 25 degC measured after 6 hrs by HPLC analysis; type: physicochemical; conditions: buffer
# [13] = Stability of the compound in PBS containing 10% DMSO at 25 degC measured after 9 hrs by HPLC analysis; type: physicochemical; conditions: buffer
# [14] = Stability of the compound in PBS containing 10% DMSO at 25 degC measured after 12 hrs by HPLC analysis; type: physicochemical; conditions: buffer
# [15] = Stability of the compound in PBS containing 10% DMSO at 37 degC measured immediately by HPLC analysis; type: physicochemical; conditions: read-out: Stability
# [16] = Stability of the compound in PBS containing 10% DMSO at 37 degC measured after 3 hrs by HPLC analysis; type: physicochemical; conditions: read-out: Stability
# [17] = Stability of the compound in PBS containing 10% DMSO at 37 degC measured after 9 hrs by HPLC analysis; type: physicochemical; conditions: for remaining at 9 h: PBS containing 10% DMSO, read-out: Stability
# [18] = Stability of the compound in PBS containing 10% DMSO at 37 degC measured after 12 hrs by HPLC analysis; type: physicochemical; conditions: read-out: Stability
# [19] = Stability of the compound in PBS containing 10% DMSO at 37 degC measured after 24 hrs by HPLC analysis; type: physicochemical; conditions: for remaining at 24 h: PBS containing 10% DMSO, read-out: Stability
# [20] = Stability of the compound in PBS containing 10% DMSO at 37 degC measured after 48 hrs by HPLC analysis; type: physicochemical; conditions: read-out: Stability
# Danio rerio [21] = organism: Danio rerio; assay: Cardiotoxicity in Zebrafish AB embryos assessed as heart beat rate at 15 uM measured at 2 days post fertilization by stereomicroscopic method (reference value: 128.7 to 146.3 bpm); type: organism-based; conditions: in vivo, 48 h
# Danio rerio [22] = organism: Danio rerio; assay: Cardiotoxicity in Zebrafish AB embryos assessed as heart beat rate at 3 uM measured at 2 days post fertilization by stereomicroscopic method (reference value: 128.7 to 146.3 bpm); type: organism-based; conditions: in vivo, 48 h
# Danio rerio [23] = organism: Danio rerio; assay: Cardiotoxicity in Zebrafish AB embryos assessed as heart beat rate at 20 uM measured at 2 days post fertilization by stereomicroscopic method (reference value: 128.7 to 146.3 bpm); type: organism-based; conditions: in vivo, 48 h
# Danio rerio [24] = organism: Danio rerio; assay: Cardiotoxicity in Zebrafish AB embryos assessed as heart beat rate at 15 uM measured at 5 days post fertilization by stereomicroscopic method (reference value: 148.1 to 158.2 bpm); type: organism-based; conditions: in vivo, 120 h
# Danio rerio [25] = organism: Danio rerio; assay: Cardiotoxicity in Zebrafish AB embryos assessed as heart beat rate at 20 uM measured at 5 days post fertilization by stereomicroscopic method (reference value: 148.1 to 158.2 bpm); type: organism-based; conditions: in vivo, 120 h
# Danio rerio [26] = organism: Danio rerio; assay: Toxicity in Zebrafish AB embryos assessed as morphological alteration by measuring effect on surface area of eyes at 3 to 20 uM measured at 2 to 5 days post fertilization by stereomicroscopic method; type: organism-based; conditions: in vivo
# How it was run: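 AB embryos are treated from 2 hpf to 5 dpf at 3.0, 15.0 and 20.0 µM in fish water with 1% DMSO, at 28 °C. Controls are fish water and 1% DMSO. Larvae are photographed under a stereomicroscope (3×) at 2 and 5 dpf, n = 30. Body length (µm), ocular distance (µm) and eye surface area (µm²) are measured from the images.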
# Danio rerio [27] = organism: Danio rerio; assay: Toxicity in Zebrafish AB embryos assessed as effect on larval survival rate at 3 to 20 uM; type: organism-based; conditions: in vivo
# How it was run: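 Wild-type AB zebrafish embryos are exposed from 2 hpf to 5 dpf at 3.0, 15.0 and 20.0 µM in fish water with 1% DMSO, at 28 °C on a 14/10 h light-dark cycle. Controls are fish water alone and 1% DMSO. Survival and hatching are checked daily under a stereomicroscope.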
SMILES,Activity (Danio rerio [1]),MIC [2],"viability at 72 h, 10 ug/ml [3]","viability at 72 h, 10 ug/ml [4]","viability at 72 h, 10 ug/ml [5]","viability at 72 h, 10 ug/ml [6]",selectivity ratio [7],selectivity ratio [8],selectivity ratio [9],selectivity ratio [10],Stability [11],Stability [12],Stability [13],Stability [14],remaining at 0 h [15],remaining at 3 h [16],remaining at 12 h [18],remaining at 48 h [20],Activity (Danio rerio [21]),Activity (Danio rerio [22]),also measured
CC1CCCCC1NC(=O)CSc1nc2ccccc2c(=O)[nH]1 (stereo not drawn),Non-Toxic,0.94 µM,94%,99%,102%,95%,≤ 32,≤ 32,≤ 32,≤ 32,128%,122%,127%,137%,100%,92%,70%,80%,151.7 bpm,156.3 bpm,remaining at 9 h [17]: 71%; remaining at 24 h [19]: 81%; Activity (Danio rerio [23]): 153.9 bpm; Activity (Danio rerio [24]): 163.4 bpm; Activity (Danio rerio [25]): 160.6 bpm; Activity (Danio rerio [26]): Non-Toxic; Activity (Danio rerio [27]): Non-Toxic
O=C(CSc1nc2ccccc2c(=O)[nH]1)NC1CCCCC1,Non-Toxic,0.97 µM,86%,97%,90%,92%,≤ 32,≤ 32,≤ 32,≤ 32,108%,100%,118%,101%,100%,109%,120%,111%,155 bpm,149.5 bpm,"Stability ([17]; buffer, 9 h): 123%; Stability ([19]; buffer, 24 h): 127%; Activity (Danio rerio [23]): 155.7 bpm; Activity (Danio rerio [24]): 163 bpm; Activity (Danio rerio [25]): 158.4 bpm; Activity (Danio rerio [26]): Non-Toxic; Activity (Danio rerio [27]): Non-Toxic"
O=C(CSc1nc2ccccc2c(=O)[nH]1)NCC1CCCCC1,Non-Toxic,0.94 µM,79%,88%,89%,97%,≤ 32,≤ 32,≤ 32,≤ 32,103%,115%,116%,112%,100%,106%,111%,105%,143.2 bpm,140.7 bpm,remaining at 9 h [17]: 112%; remaining at 24 h [19]: 104%; Activity (Danio rerio [23]): 152.6 bpm; Activity (Danio rerio [24]): 158.9 bpm; Activity (Danio rerio [25]): 152.5 bpm; Activity (Danio rerio [26]): Non-Toxic; Activity (Danio rerio [27]): Non-Toxic
CC1CCC(NC(=O)CSc2nc3ccccc3c(=O)[nH]2)CC1 (stereo not drawn),Non-Toxic,0.24 µM,89%,94%,84%,95%,≤ 32,≤ 32,≤ 32,≤ 32,97%,97%,99%,100%,100%,80%,70%,48%,127.2 bpm,122.3 bpm,remaining at 9 h [17]: 69%; remaining at 24 h [19]: 43%; Activity (Danio rerio [23]): 146.4 bpm; Activity (Danio rerio [24]): 150.3 bpm; Activity (Danio rerio [25]): 152.2 bpm; Activity (Danio rerio [26]): Non-Toxic; Activity (Danio rerio [27]): Non-Toxic

# Source: ChEMBL document CHEMBL4152290, “1H-Benzo[d]imidazoles and 3,4-dihydroquinazolin-4-ones: Design, synthesis and antitubercular activity” (Eur J Med Chem, 2018)
